Results of several laboratories.
Lines come from different studies, so protocols differ.
Target: Phosphatidylinositol 3-kinase C2 domain-containing subunit gamma (PIK3C2G, Homo sapiens, UniProt O75747)
One construct used (O75747 1-1486): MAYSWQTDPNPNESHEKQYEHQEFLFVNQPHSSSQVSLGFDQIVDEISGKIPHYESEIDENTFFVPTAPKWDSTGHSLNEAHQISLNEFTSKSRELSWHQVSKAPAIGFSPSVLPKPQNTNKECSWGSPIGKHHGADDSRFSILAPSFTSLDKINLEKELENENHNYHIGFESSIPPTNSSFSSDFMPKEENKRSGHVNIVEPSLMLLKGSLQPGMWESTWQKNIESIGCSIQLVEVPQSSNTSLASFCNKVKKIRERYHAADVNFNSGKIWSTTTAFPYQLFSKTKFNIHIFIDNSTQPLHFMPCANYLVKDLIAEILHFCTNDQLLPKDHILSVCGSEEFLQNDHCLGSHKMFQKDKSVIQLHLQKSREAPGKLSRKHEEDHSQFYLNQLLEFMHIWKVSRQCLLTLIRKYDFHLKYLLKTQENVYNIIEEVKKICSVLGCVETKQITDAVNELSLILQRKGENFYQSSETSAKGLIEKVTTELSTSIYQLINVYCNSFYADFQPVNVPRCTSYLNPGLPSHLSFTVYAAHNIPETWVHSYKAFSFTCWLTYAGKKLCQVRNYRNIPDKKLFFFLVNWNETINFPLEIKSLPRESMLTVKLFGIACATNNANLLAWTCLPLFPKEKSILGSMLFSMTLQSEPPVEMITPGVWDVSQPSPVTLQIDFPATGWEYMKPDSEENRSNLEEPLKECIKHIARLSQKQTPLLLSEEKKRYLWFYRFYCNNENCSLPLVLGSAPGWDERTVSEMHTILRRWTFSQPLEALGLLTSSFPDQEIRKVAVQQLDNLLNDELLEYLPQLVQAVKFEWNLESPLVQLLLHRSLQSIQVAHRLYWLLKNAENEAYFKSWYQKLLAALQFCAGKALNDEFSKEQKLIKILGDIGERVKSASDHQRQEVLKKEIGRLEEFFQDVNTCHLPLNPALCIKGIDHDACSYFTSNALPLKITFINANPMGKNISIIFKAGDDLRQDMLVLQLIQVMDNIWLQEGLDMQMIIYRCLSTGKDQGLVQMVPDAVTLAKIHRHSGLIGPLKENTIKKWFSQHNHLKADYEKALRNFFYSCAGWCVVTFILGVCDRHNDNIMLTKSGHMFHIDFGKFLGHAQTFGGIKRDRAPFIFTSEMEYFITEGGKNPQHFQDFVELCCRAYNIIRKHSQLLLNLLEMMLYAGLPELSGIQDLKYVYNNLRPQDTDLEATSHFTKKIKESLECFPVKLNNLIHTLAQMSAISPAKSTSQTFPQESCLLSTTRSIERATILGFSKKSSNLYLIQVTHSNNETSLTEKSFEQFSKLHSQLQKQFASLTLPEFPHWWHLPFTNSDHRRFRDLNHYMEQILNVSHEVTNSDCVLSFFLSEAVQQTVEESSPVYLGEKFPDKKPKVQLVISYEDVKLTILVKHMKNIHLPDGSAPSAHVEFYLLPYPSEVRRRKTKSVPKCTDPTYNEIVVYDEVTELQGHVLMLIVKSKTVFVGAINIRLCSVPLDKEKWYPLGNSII

assay | conditions | remaining binding [%] | Structure (SMILES)
binding, competition with immobilised ligand | 1 µM | 92 | Nc1ncc2c(n1)-c1c([nH]c3ccc(C#CC4CC4)cc13)CCCC2
cell-free assay, competition with immobilised ligand | 1 µM | 86 | COc1ccc2c(O[C@@H]3C[C@H]4C(=O)N[C@]5(C(=O)O)CC5/C=C\CCCCC[C@H](NC(=O)OC5CCCC5)C(=O)N4C3)cc(-c3csc(NC(=O)C(C)C)n3)nc2c1C (some centres unmarked)
binding, competition with immobilised ligand | 1 µM | 54 | COc1cnc(Nc2cccc(S(N)(=O)=O)c2)nc1N1CCN(c2ccccc2)C(=O)C1
binding, competition with immobilised ligand | 1 µM | 100 | O=C(c1ccc(Nc2nccc(-c3cc4ccccc4s3)n2)cc1)N1CCC(N2CCCC2)CC1
binding, competition with immobilised ligand | 1 µM | 100 | O=C(Nc1c[nH]nc1C(=O)NC1CCNCC1)c1cc(F)cc(F)c1
binding, competition with immobilised ligand | 1 µM | 100 | O=C(c1ccc(Nc2ncc(Cl)c(-c3ccc(Cl)s3)n2)cc1)N1CCC(N2CCCC2)CC1
binding, competition with immobilised ligand | 1 µM | 100 | CNC(=O)[C@@H]1CC[C@@H](n2c(-c3ccc4cnccc4c3)nc3ccc(C(=O)NCc4cccc(C(N)=O)c4)cc32)C1
cell-free assay, competition with immobilised ligand | 1 µM | 84 | C[C@@H](c1cccc(C#N)c1)n1cc(Cl)cc(C(N)=O)c1=N
binding | 1 µM | 79 | C[C@H]1CCN(c2nccc(-c3cnn4ncccc34)n2)C1
cell-free assay, competition with immobilised ligand | 1 µM | 100 | CCS(=O)(=O)c1cc2cc(C[C@](O)(CC(C)(C)c3ccc(F)cc3C(N)=O)C(F)(F)F)[nH]c2cn1
binding | 1 µM | 100 | CN(C)c1nccc(-c2cnn3ncccc23)n1
cell-free assay, competition with immobilised ligand | 1 µM | 75 | O=C(NCc1ncc(C(F)(F)F)cc1Cl)c1ccc2c(c1)C1(CCS(=O)(=O)CC1)[C@@H](C1CC1)N2S(=O)(=O)c1ccc(F)cc1
binding | 1 µM | 99 | CN(c1nccc(-c2cnn3ncccc23)n1)C1CC1
cell-free assay, competition with immobilised ligand | 1 µM | 85 | CC(=O)N1CCC(c2ccc(C(=O)NC3=NCCN3)cc2C(F)(F)F)CC1
binding, competition with immobilised ligand | 1 µM | 96 | O=C(c1ccc(Nc2ncc(Cl)c(-c3cc4ccccc4s3)n2)cc1)N1CCC(N2CCCC2)CC1
binding | 1 µM | 100 | N[C@@H]1CCN(c2nccc(-c3cnn4ncccc34)n2)C1
binding, competition with immobilised ligand | 10 µM | 9.6 | Cc1nc(NC(=O)N2CCC[C@H]2C(N)=O)sc1-c1ccnc(C(C)(C)C(F)(F)F)c1
cell-free assay, competition with immobilised ligand | 1 µM | 66 | CN(C)C(=O)Cn1cc(-c2nc([C@@](C)(c3ccc(-c4cnc(N)nc4)cc3)C3CC3)no2)cn1
binding | 1 µM | 93 | COc1ccnn2ncc(-c3ccnc(N(C)C)n3)c12
cell-free assay, competition with immobilised ligand | 5 µM | 84 | COc1ncc2cc3ccccc3nc2c1C#N
